Measured values collected from several papers.
Matrix: plasma

CC(C)(Sc1ccncc1-c1ccc(C#N)c2ccccc12)C(=O)O
AUC(0-inf) (male human; oral, 40 mg, single dose, fasted, healthy volunteers): 1270 ng·h/mL

Cn1cc(-c2ccc(S(=O)(=O)[C@@H]3C[C@@H](C(=O)NC4(C#N)CC4)N(C(=O)C4(C(F)(F)F)CC4)C3)c(C(F)(F)F)c2)cn1
AUC(0-inf) (human; oral, 1 mg, single dose, fasted, healthy volunteers): 44.9 ng·h/mL

C[C@@]1(c2cc(NC(=O)c3ccc(C#N)cn3)ccc2F)C=CSC(N)=N1
AUC(0-inf) (human; oral, 90 mg, single dose): 8950 ng·h/mL

COc1ccc([C@@H]2CN(C(=O)[C@@H](O)CO)C[C@@]2(C)[C@@H](C)O)cc1OC1CN(c2ccc(C)cn2)C1
AUC(0-inf) (human; oral, 10 mg, single dose, healthy volunteers): 3160 ng·h/mL

O=C(/C=C/c1cccc(S(=O)(=O)Nc2ccccc2)c1)NO
AUC(0-inf) (human; intravenous, 1800 mg/m², patients): 55200 ng·h/mL

CC(C)(O)c1ccccc1-c1ccc2[nH]c(/C=C/c3ccc(C(F)(F)F)cc3)nc2c1
AUC(0-inf) (male human; oral, 50 mg, single dose, fasted, healthy volunteers): 7820 ng·h/mL

O=C(Nc1c(Cl)cncc1Cl)c1ccc(OC(F)F)c(OCC2CC2)c1
AUC(0-inf) (human; oral, 0.25 mg, single dose, fasted): 33.8 ng·h/mL

CO[C@H]1CC[C@H](N2C(=O)CNc3ncc(-c4ccc(C(C)(C)O)nc4)nc32)CC1
AUC(0-inf) (human; oral, 30 mg, patients): 1230 ng·h/mL

CCc1nc2c(C)cc(N3CCN(CC(=O)N4CC(O)C4)CC3)cn2c1N(C)c1nc(-c2ccc(F)cc2)c(C#N)s1
AUC(0-inf) (human; oral, 300 mg, single dose, fed, healthy volunteers): 14900 ng·h/mL

CC(C)n1cc(C#N)c2cc(-n3cc(C(=O)O)cn3)ccc21
AUC(0-inf) (human; oral, 10 mg, single dose, fasted, healthy volunteers): 1770 ng·h/mL

CS(=O)(=O)CCC#N
AUC(0-inf) (human; oral, 100 mg, single dose, fasted): 77000 ng·h/mL
